{"source": "ChEMBL document CHEMBL2311437", "about": "“Synthesis, molecular docking and evaluation of thiazolyl-pyrazoline derivatives containing benzodioxole as potential anticancer agents” (Bioorg Med Chem, 2013)", "key": {"MCF7 [1]": {"system": "MCF7", "assay": "Antiproliferative activity against human MCF7 cells after 48 hrs by MTT assay", "assay_type": "functional, cell-based", "conditions": "MCF7, 48 h"}, "[2]": {"assay": "Antiproliferative activity against mouse B16/F10 cells after 48 hrs by MTT assay", "assay_type": "functional, cell-based", "conditions": "B16-F10, 48 h", "method_in_brief": "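Cells seeded 7×10^3/well, grown 24 h, then exposed 48 h to compounds at final 0.1–100 µg/mL. MTT (5 mg/mL in PBS) added for 4 h, then 10% SDS in 0.01 N HCl, 18 h at 37 °C. Absorbance read at 570 nm. Survival given as % of untreated cells. IC50 taken from replicates of 6 wells over at least three independent experiments.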"}, "[3]": {"target": "Receptor tyrosine-protein kinase erbB-2 (Homo sapiens, UniProt P04626)", "sequence (P04626 whole entry, the tested form may be a part)": "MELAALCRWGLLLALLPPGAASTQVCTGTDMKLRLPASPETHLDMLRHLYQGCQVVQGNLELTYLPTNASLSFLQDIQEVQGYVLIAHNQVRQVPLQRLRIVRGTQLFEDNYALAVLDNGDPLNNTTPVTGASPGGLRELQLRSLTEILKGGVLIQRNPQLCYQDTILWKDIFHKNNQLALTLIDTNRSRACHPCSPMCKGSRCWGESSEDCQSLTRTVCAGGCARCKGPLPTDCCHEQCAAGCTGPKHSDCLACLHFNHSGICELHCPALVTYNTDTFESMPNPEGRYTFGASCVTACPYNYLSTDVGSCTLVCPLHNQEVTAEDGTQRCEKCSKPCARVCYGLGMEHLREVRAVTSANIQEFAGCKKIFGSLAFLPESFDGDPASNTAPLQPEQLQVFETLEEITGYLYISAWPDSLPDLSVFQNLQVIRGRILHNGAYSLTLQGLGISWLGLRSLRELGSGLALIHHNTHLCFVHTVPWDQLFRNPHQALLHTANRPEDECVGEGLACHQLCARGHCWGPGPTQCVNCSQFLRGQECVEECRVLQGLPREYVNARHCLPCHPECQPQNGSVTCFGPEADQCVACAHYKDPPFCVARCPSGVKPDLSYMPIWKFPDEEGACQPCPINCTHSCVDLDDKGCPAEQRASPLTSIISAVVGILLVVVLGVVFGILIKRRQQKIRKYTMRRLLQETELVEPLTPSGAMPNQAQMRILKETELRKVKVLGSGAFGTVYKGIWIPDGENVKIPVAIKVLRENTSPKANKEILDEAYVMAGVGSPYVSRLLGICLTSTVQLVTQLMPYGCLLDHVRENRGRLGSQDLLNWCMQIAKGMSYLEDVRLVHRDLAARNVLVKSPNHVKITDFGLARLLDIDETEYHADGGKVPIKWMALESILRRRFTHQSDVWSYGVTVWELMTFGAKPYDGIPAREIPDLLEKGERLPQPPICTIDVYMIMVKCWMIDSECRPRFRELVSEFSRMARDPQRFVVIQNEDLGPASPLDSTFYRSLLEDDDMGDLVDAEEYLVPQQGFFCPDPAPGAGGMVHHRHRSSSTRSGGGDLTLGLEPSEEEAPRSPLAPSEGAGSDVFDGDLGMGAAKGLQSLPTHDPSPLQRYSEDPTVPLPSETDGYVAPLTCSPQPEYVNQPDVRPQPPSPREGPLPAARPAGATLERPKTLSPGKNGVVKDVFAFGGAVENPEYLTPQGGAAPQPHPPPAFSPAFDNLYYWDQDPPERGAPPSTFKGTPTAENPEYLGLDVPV", "assay": "Inhibition of human HER2 cytoplasmic domain (amino acids 676 to 1245) expressed in Sf9 cells by DELFIA time resolved fluorometry", "method_in_brief": "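His6-tagged HER-2 was expressed in Sf-9 cells (3-day infection) and Ni-NTA purified at 4 °C. Assay measures autophosphorylation. Compound in 25 mM HEPES pH 7.4 (DMSO <0.1%) preincubated 10 min at RT with 12.5 ng enzyme. Then buffer (MnCl2, Na3VO4, DTT) and 0.1 mM ATP-50 mM MgCl2 (stock mix) added for 1 h. Readout: europium anti-phosphotyrosine, 1 h, ex 340/em 615 nm. IC50 from eight-concentration inhibition curves.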"}, "[4]": {"target": "Receptor tyrosine-protein kinase erbB-2 (Mus musculus) (UniProt P70424)", "sequence (P70424 whole entry)": "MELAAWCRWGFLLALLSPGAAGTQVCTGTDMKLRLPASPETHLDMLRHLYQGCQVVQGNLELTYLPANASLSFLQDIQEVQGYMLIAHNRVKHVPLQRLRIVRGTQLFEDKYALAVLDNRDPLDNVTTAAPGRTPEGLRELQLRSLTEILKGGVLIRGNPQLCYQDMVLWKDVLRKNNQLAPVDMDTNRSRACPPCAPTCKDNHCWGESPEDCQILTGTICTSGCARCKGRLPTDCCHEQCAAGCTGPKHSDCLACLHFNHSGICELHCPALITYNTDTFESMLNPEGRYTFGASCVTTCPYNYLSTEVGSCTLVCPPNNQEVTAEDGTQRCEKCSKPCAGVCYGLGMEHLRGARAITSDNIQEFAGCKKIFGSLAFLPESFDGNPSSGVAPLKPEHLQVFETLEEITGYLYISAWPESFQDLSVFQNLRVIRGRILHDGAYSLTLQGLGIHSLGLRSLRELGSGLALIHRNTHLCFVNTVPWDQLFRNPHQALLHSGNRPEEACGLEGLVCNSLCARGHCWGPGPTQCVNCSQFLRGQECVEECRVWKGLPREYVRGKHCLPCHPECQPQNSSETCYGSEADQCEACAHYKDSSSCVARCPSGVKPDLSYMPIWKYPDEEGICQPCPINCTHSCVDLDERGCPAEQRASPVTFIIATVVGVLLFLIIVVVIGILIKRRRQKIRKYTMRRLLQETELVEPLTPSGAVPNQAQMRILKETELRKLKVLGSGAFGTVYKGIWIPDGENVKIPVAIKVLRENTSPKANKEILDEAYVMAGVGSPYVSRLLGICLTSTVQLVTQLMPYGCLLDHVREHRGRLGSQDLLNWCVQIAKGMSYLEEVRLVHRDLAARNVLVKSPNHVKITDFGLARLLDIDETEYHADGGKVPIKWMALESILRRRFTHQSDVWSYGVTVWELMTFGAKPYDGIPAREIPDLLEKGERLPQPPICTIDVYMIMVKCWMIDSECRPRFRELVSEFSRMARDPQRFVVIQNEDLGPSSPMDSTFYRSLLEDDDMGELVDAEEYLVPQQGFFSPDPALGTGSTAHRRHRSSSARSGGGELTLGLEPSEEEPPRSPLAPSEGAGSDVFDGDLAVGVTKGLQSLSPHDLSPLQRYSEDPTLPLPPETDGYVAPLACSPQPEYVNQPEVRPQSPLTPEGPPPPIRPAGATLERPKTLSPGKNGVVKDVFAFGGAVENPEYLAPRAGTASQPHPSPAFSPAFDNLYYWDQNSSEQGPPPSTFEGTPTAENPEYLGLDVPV", "assay": "Inhibition of HER2 in mouse B16/F10 cells assessed as down regulation of HEr2 protein levels after 24 hrs by Western blotting method", "assay_type": "cell-based", "method_in_brief": "(§1)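 Cells treated 24 h, harvested and lysed in Tris pH 7.5/NaCl/NP-40 buffer with phosphatase and protease inhibitors. Protein quantified by BCA. Separation by 10% SDS–PAGE, transfer to PVDF, blocking in 5% milk 2 h at RT. Probed overnight at 4 °C with anti-HER-2 or anti-cleaved caspase 3, then HRP secondary antibody.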"}, "B16-F10": {"system": "B16-F10", "assay": "Induction of apoptosis in mouse B16/F10 cells assessed as increase in cleaved caspase 3 levels after 24 hrs by Western blotting method", "assay_type": "functional, cell-based", "method_in_brief": "as §1"}, "MCF7 [5]": {"system": "MCF7", "assay": "Induction of apoptosis in human MCF7 cells assessed as increase in cleaved caspase 3 levels after 24 hrs by Western blotting method", "assay_type": "functional, cell-based", "method_in_brief": "as §1"}}}
{"smiles": "Fc1ccc(C2=NN(c3nc(-c4ccc(Br)cc4)cs3)C(c3ccc4c(c3)OCO4)C2)cc1", "note": "(stereo not given)", "values": [{"measurement": "IC50", "setting": "MCF7 [1]", "value": 3.43, "unit": "µM"}, {"measurement": "IC50", "setting": "[2]", "value": 3.81, "unit": "µM"}]}
{"smiles": "Brc1ccc(C2=NN(c3nc(-c4ccc(Br)cc4)cs3)C(c3ccc4c(c3)OCCO4)C2)cc1", "note": "(stereo not given)", "values": [{"measurement": "IC50", "setting": "MCF7 [1]", "value": 0.32, "unit": "µM"}, {"measurement": "IC50", "setting": "[3]", "value": 0.46, "unit": "µM"}, {"measurement": "IC50", "setting": "[2]", "value": 0.43, "unit": "µM"}]}
{"smiles": "COc1ccc(-c2csc(N3N=C(c4ccc(C)cc4)CC3c3ccc4c(c3)OCCO4)n2)cc1", "note": "(stereo not given)", "values": [{"measurement": "IC50", "setting": "MCF7 [1]", "value": 2.68, "unit": "µM"}, {"measurement": "IC50", "setting": "[2]", "value": 2.87, "unit": "µM"}]}
{"smiles": "Clc1ccc(C2=NN(c3nc(-c4ccc(Br)cc4)cs3)C(c3ccc4c(c3)OCCO4)C2)cc1", "note": "(stereo not given)", "values": [{"measurement": "IC50", "setting": "MCF7 [1]", "value": 2.23, "unit": "µM"}, {"measurement": "IC50", "setting": "[2]", "value": 2.15, "unit": "µM"}]}
{"smiles": "COc1ccc(-c2csc(N3N=C(c4ccc(F)cc4)CC3c3ccc4c(c3)OCO4)n2)cc1", "note": "(stereo not given)", "values": [{"measurement": "IC50", "setting": "MCF7 [1]", "value": 3.65, "unit": "µM"}, {"measurement": "IC50", "setting": "[2]", "value": 3.98, "unit": "µM"}]}
{"smiles": "Cc1ccc(C2=NN(c3nc(-c4ccc(Br)cc4)cs3)C(c3ccc4c(c3)OCO4)C2)cc1", "note": "(stereo not given)", "values": [{"measurement": "IC50", "setting": "MCF7 [1]", "value": 1.41, "unit": "µM"}, {"measurement": "IC50", "setting": "[3]", "value": 2.23, "unit": "µM"}, {"measurement": "IC50", "setting": "[2]", "value": 1.39, "unit": "µM"}]}
{"smiles": "C#Cc1cccc(Nc2ncnc3cc(OCCOC)c(OCCOC)cc23)c1", "note": "[ERLOTINIB]", "values": [{"measurement": "IC50", "setting": "[2]", "value": 0.05, "unit": "µM"}]}
{"smiles": "COc1ccc(-c2csc(N3N=C(c4ccc(Cl)cc4)CC3c3ccc4c(c3)OCCO4)n2)cc1", "note": "(stereo not given)", "values": [{"measurement": "IC50", "setting": "MCF7 [1]", "value": 3.03, "unit": "µM"}, {"measurement": "IC50", "setting": "[2]", "value": 3.12, "unit": "µM"}]}
{"smiles": "COc1ccc(-c2csc(N3N=C(c4ccc(C)cc4)CC3c3ccc4c(c3)OCO4)n2)cc1", "note": "(stereo not given)", "values": [{"measurement": "IC50", "setting": "MCF7 [1]", "value": 1.43, "unit": "µM"}, {"measurement": "IC50", "setting": "[2]", "value": 1.52, "unit": "µM"}]}
{"smiles": "COc1ccc(-c2csc(N3N=C(c4ccc(F)cc4)CC3c3ccc4c(c3)OCCO4)n2)cc1", "note": "(stereo not given)", "values": [{"measurement": "IC50", "setting": "MCF7 [1]", "value": 4.53, "unit": "µM"}, {"measurement": "IC50", "setting": "[2]", "value": 4.43, "unit": "µM"}]}
{"smiles": "COc1ccc(C2=NN(c3nc(-c4ccc(OC)cc4)cs3)C(c3ccc4c(c3)OCCO4)C2)cc1", "note": "(stereo not given)", "values": [{"measurement": "IC50", "setting": "MCF7 [1]", "value": 2.73, "unit": "µM"}, {"measurement": "IC50", "setting": "[2]", "value": 3.01, "unit": "µM"}]}
{"smiles": "COc1ccc(-c2csc(N3N=C(c4ccc(Br)cc4)CC3c3ccc4c(c3)OCO4)n2)cc1", "note": "(stereo not given)", "values": [{"measurement": "IC50", "setting": "MCF7 [1]", "value": 0.27, "unit": "µM"}, {"measurement": "IC50", "setting": "[3]", "value": 0.85, "unit": "µM"}, {"measurement": "IC50", "setting": "[2]", "value": 0.32, "unit": "µM"}]}
{"smiles": "Fc1ccc(C2=NN(c3nc(-c4ccc(Br)cc4)cs3)C(c3ccc4c(c3)OCCO4)C2)cc1", "note": "(stereo not given)", "values": [{"measurement": "IC50", "setting": "MCF7 [1]", "value": 4.2, "unit": "µM"}, {"measurement": "IC50", "setting": "[2]", "value": 4.11, "unit": "µM"}]}
{"smiles": "COc1ccc(C2=NN(c3nc(-c4ccc(Br)cc4)cs3)C(c3ccc4c(c3)OCO4)C2)cc1", "note": "(stereo not given)", "values": [{"measurement": "IC50", "setting": "MCF7 [1]", "value": 2.47, "unit": "µM"}, {"measurement": "IC50", "setting": "[2]", "value": 2.54, "unit": "µM"}]}
{"smiles": "Brc1ccc(C2=NN(c3nc(-c4ccc(Br)cc4)cs3)C(c3ccc4c(c3)OCO4)C2)cc1", "note": "(stereo not given)", "values": [{"measurement": "IC50", "setting": "MCF7 [1]", "value": 0.09, "unit": "µM"}, {"measurement": "inhibition", "setting": "[4]", "value": "Dose-dependent effect"}, {"measurement": "IC50", "setting": "[3]", "value": 0.18, "unit": "µM"}, {"measurement": "IC50", "setting": "[2]", "value": 0.12, "unit": "µM"}, {"measurement": "Activity", "setting": "B16-F10", "value": "Dose-dependent effect"}, {"measurement": "Activity", "setting": "MCF7 [5]", "value": "Dose-dependent effect"}]}
{"smiles": "COc1ccc(-c2csc(N3N=C(c4ccc(Cl)cc4)CC3c3ccc4c(c3)OCO4)n2)cc1", "note": "(stereo not given)", "values": [{"measurement": "IC50", "setting": "MCF7 [1]", "value": 2.41, "unit": "µM"}, {"measurement": "IC50", "setting": "[2]", "value": 2.32, "unit": "µM"}]}
{"smiles": "Cc1ccc(C2=NN(c3nc(-c4ccc(Br)cc4)cs3)C(c3ccc4c(c3)OCCO4)C2)cc1", "note": "(stereo not given)", "values": [{"measurement": "IC50", "setting": "MCF7 [1]", "value": 1.59, "unit": "µM"}, {"measurement": "IC50", "setting": "[2]", "value": 1.68, "unit": "µM"}]}
{"smiles": "COc1ccc(C2=NN(c3nc(-c4ccc(Br)cc4)cs3)C(c3ccc4c(c3)OCCO4)C2)cc1", "note": "(stereo not given)", "values": [{"measurement": "IC50", "setting": "MCF7 [1]", "value": 2.54, "unit": "µM"}, {"measurement": "IC50", "setting": "[2]", "value": 2.52, "unit": "µM"}]}
{"smiles": "COc1ccc(-c2csc(N3N=C(c4ccc(Br)cc4)CC3c3ccc4c(c3)OCCO4)n2)cc1", "note": "(stereo not given)", "values": [{"measurement": "IC50", "setting": "MCF7 [1]", "value": 0.87, "unit": "µM"}, {"measurement": "IC50", "setting": "[3]", "value": 1.32, "unit": "µM"}, {"measurement": "IC50", "setting": "[2]", "value": 1.12, "unit": "µM"}]}
{"smiles": "COc1ccc(C2=NN(c3nc(-c4ccc(OC)cc4)cs3)C(c3ccc4c(c3)OCO4)C2)cc1", "note": "(stereo not given)", "values": [{"measurement": "IC50", "setting": "MCF7 [1]", "value": 2.73, "unit": "µM"}, {"measurement": "IC50", "setting": "[2]", "value": 2.67, "unit": "µM"}]}
{"smiles": "Clc1ccc(C2=NN(c3nc(-c4ccc(Br)cc4)cs3)C(c3ccc4c(c3)OCO4)C2)cc1", "note": "(stereo not given)", "values": [{"measurement": "IC50", "setting": "MCF7 [1]", "value": 1.72, "unit": "µM"}, {"measurement": "IC50", "setting": "[3]", "value": 2.38, "unit": "µM"}, {"measurement": "IC50", "setting": "[2]", "value": 1.51, "unit": "µM"}]}
